This passage reports Ratio, MIC and Activity results from ChEMBL document CHEMBL3271984, “Antifungal activity of 4-substituted crotonic acid esters” (1976).

Values after ≈ are worked out from the molar mass of the structure shown. Active and inactive are the calls of the source. The rule behind the calls is not given here. Where only a bound is given, the exact number is not on record here.

The test system of experiment [1] is Aspergillus niger. The experiment can be described thus: Antifungal activity against Aspergillus niger ATCC 1004 assessed as ratio of glutathione to compound at pH 7 incubated for 5 days in absence of 10% beef serum. Format: functional. In short, it runs like this: (§1)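 Sabouraud agar at pH 7.0 without beef serum. The toxicant was added at one increment above its minimal inhibitory level for each organism. Cystine, cysteine or glutathione was added at molar ratios of 1:1 to 10:1 versus toxicant, in 1-equiv steps. Plates were inoculated and incubated at 37° for 20 h (C. albicans, M. mucedo) or 28° for 5 days (A. niger, T. mentagrophytes), then scored for growth.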

Experiment [2] concerns Trichophyton mentagrophytes. The experiment can be described thus: Antifungal activity against Trichophyton mentagrophytes ATCC 9129 assessed as ratio of glutathione to compound at pH 7 incubated for 5 days in absence of 10% beef serum. Format: functional. In short, it runs like this: as §1
Experiment [3] relates to Candida albicans. Description: Antifungal activity against Candida albicans ATCC 10231 assessed as growth inhibition at pH 7 incubated for 20 hrs in presence of 10% beef serum. Format: functional. The note with it: ATCC 10231, 20 h, read-out: MIC100. A digest of the protocol:
(§2)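 Agar dilution in Sabouraud dextrose agar at pH 5.6 or 7.0, with or without 10% beef serum. C. albicans and M. mucedo were incubated 20 h at 37°; A. niger and T. mentagrophytes 5 days at 28°. The value is the minimal µg/ml giving 100% inhibition. Steps were 1 µg/ml up to 10, 2 up to 20, then 10 up to 100 µg/ml maximum.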

Experiment [4] relates to Mucor mucedo. The experiment can be described thus: Antifungal activity against Mucor mucedo ATCC 7941 assessed as ratio of cystine to compound at pH 7 incubated for 20 hrs in absence of 10% beef serum. The experiment is classed as functional. A digest of the protocol: as §1
Experiment [5] concerns Trichophyton mentagrophytes. The experiment can be described thus: Antifungal activity against Trichophyton mentagrophytes ATCC 9129 assessed as growth inhibition at pH 5.6 incubated for 5 days in absence of 10% beef serum. The note with it: ATCC 9129, 120 h, read-out: MIC100. Format: functional. A digest of the protocol:
as §2

For experiment [6], the system named is Mucor mucedo. Description: Antifungal activity against Mucor mucedo ATCC 7941 assessed as growth inhibition at pH 5.6 incubated for 20 hrs in presence of 10% beef serum. Format: functional. The note with it: ATCC 7941, 20 h, read-out: MIC100. A digest of the protocol:
as §2

In experiment [7] the test system is Mucor mucedo. Description: Antifungal activity against Mucor mucedo ATCC 7941 assessed as growth inhibition at pH 7 incubated for 20 hrs in presence of 10% beef serum. The experiment is classed as functional. The note with it: ATCC 7941, 20 h, read-out: MIC100. A digest of the protocol: as §2
The subject of experiment [8] is Mucor mucedo. Description: Antifungal activity against Mucor mucedo ATCC 7941 assessed as growth inhibition at pH 7 incubated for 20 hrs in absence of 10% beef serum. The experiment is classed as functional. Conditions: ATCC 7941, 20 h, read-out: MIC100. In short, it runs like this: as §2
Experiment [9] relates to Candida albicans. Description: Antifungal activity against Candida albicans ATCC 10231 assessed as ratio of glutathione to compound at pH 7 incubated for 20 hrs in absence of 10% beef serum. Format: functional. A digest of the protocol: as §1
The test system of experiment [10] is Trichophyton mentagrophytes. Description: Antifungal activity against Trichophyton mentagrophytes ATCC 9129 assessed as growth inhibition at pH 7 incubated for 5 days in absence of 10% beef serum. Format: functional. The note with it: ATCC 9129, 120 h, read-out: MIC100. In short, it runs like this:
as §2

Experiment [11] concerns Mucor mucedo. Description: Antifungal activity against Mucor mucedo ATCC 7941 assessed as growth inhibition at pH 5.6 incubated for 20 hrs in absence of 10% beef serum. Format: functional. Conditions: ATCC 7941, 20 h, read-out: MIC100. In short, it runs like this:
as §2

Experiment [12] concerns Candida albicans. The experiment can be described thus: Antifungal activity against Candida albicans ATCC 10231 assessed as growth inhibition at pH 5.6 incubated for 20 hrs in presence of 10% beef serum. Conditions: ATCC 10231, 20 h, read-out: MIC100. The experiment is classed as functional. In short, it runs like this: as §2
The subject of experiment [13] is Trichophyton mentagrophytes. Description: Antifungal activity against Trichophyton mentagrophytes ATCC 9129 assessed as growth inhibition at pH 5.6 incubated for 5 days in presence of 10% beef serum. The experiment is classed as functional. The note with it: ATCC 9129, 120 h, read-out: MIC100. A digest of the protocol:
as §2

The subject of experiment [14] is Aspergillus niger. Description: Antifungal activity against Aspergillus niger ATCC 1004 assessed as ratio of cystine to compound at pH 7 incubated for 5 days in absence of 10% beef serum. The experiment is classed as functional. In short, it runs like this: as §1
Experiment [15] concerns Mucor mucedo. Description: Antifungal activity against Mucor mucedo ATCC 7941 assessed as ratio of glutathione to compound at pH 7 incubated for 20 hrs in absence of 10% beef serum. The experiment is classed as functional. A digest of the protocol:
as §1

Experiment [16] concerns Candida albicans. Description: Antifungal activity against Candida albicans ATCC 10231 assessed as growth inhibition at pH 5.6 incubated for 20 hrs in absence of 10% beef serum. The experiment is classed as functional. The note with it: ATCC 10231, 20 h, read-out: MIC100. In short, it runs like this: as §2
The test system of experiment [17] is Aspergillus niger. The experiment can be described thus: Antifungal activity against Aspergillus niger ATCC 1004 assessed as growth inhibition at pH 7 incubated for 5 days in absence of 10% beef serum. Format: functional. Conditions: ATCC 1004, 120 h, read-out: MIC100. A digest of the protocol:
as §2

Experiment [18] concerns Aspergillus niger. The experiment can be described thus: Antifungal activity against Aspergillus niger ATCC 1004 assessed as growth inhibition at pH 5.6 incubated for 5 days in absence of 10% beef serum. Conditions: ATCC 1004, 120 h, read-out: MIC100. The experiment is classed as functional. A digest of the protocol: as §2
Experiment [19] has as its system Mucor mucedo. Description: Antifungal activity against Mucor mucedo ATCC 7941 assessed as ratio of cysteine to compound at pH 7 incubated for 20 hrs in absence of 10% beef serum. The experiment is classed as functional. A digest of the protocol: as §1
Experiment [20] concerns Trichophyton mentagrophytes. Description: Antifungal activity against Trichophyton mentagrophytes ATCC 9129 assessed as ratio of cysteine to compound at pH 7 incubated for 5 days in absence of 10% beef serum. The experiment is classed as functional. A digest of the protocol: as §1
Experiment [21] deals with Candida albicans. The experiment can be described thus: Antifungal activity against Candida albicans ATCC 10231 assessed as growth inhibition at pH 7 incubated for 20 hrs in absence of 10% beef serum. The experiment is classed as functional. The note with it: ATCC 10231, 20 h, read-out: MIC100. A digest of the protocol:
as §2

The subject of experiment [22] is Aspergillus niger. The experiment can be described thus: Antifungal activity against Aspergillus niger ATCC 1004 assessed as ratio of cysteine to compound at pH 7 incubated for 5 days in absence of 10% beef serum. The experiment is classed as functional. In short, it runs like this: as §1
Experiment [23] relates to Candida albicans. The experiment can be described thus: Antifungal activity against Candida albicans ATCC 10231 assessed as ratio of cysteine to compound at pH 7 incubated for 20 hrs in absence of 10% beef serum. Format: functional. In short, it runs like this: as §1
Experiment [24] deals with Aspergillus niger. Description: Antifungal activity against Aspergillus niger ATCC 1004 assessed as growth inhibition at pH 7 incubated for 5 days in presence of 10% beef serum. Format: functional. Conditions: ATCC 1004, 120 h, read-out: MIC100. A digest of the protocol: as §2
Experiment [25] relates to Trichophyton mentagrophytes. Description: Antifungal activity against Trichophyton mentagrophytes ATCC 9129 assessed as ratio of cystine to compound at pH 7 incubated for 5 days in absence of 10% beef serum. Format: functional. A digest of the protocol: as §1
Experiment [26] concerns Trichophyton mentagrophytes. The experiment can be described thus: Antifungal activity against Trichophyton mentagrophytes ATCC 9129 assessed as growth inhibition at pH 7 incubated for 5 days in presence of 10% beef serum. The note with it: ATCC 9129, 120 h, read-out: MIC100. Format: functional. In short, it runs like this: as §2
Experiment [27] has as its system Aspergillus niger. The experiment can be described thus: Antifungal activity against Aspergillus niger ATCC 1004 assessed as growth inhibition at pH 5.6 incubated for 5 days in presence of 10% beef serum. Format: functional. Conditions: ATCC 1004, 120 h, read-out: MIC100. A digest of the protocol:
as §2

The subject of experiment [28] is Candida albicans. Description: Antifungal activity against Candida albicans ATCC 10231 assessed as ratio of cystine to compound at pH 7 incubated for 20 hrs in absence of 10% beef serum. The experiment is classed as functional. In short, it runs like this: as §1
For experiment [29], the system named is Mucor mucedo. Description: Antifungal activity against Mucor mucedo ATCC 7941 incubated for 20 hrs. The experiment is classed as functional, organism-based.
Experiment [30] relates to Trichophyton mentagrophytes. The experiment can be described thus: Antifungal activity against Trichophyton mentagrophytes ATCC 9129 incubated for 5 days. The experiment is classed as functional, organism-based.
Experiment [31] concerns Aspergillus niger. Description: Antifungal activity against Aspergillus niger ATCC 1004 incubated for 5 days. The experiment is classed as functional, organism-based.
The test system of experiment [32] is Candida albicans. Description: Antifungal activity against Candida albicans ATCC 10231 incubated for 20 hrs. The experiment is classed as functional, organism-based.

Consider `COC(=O)/C=C/CBr`, for which the Ratio in experiment [1] is listed as under 1; in [2], 9; in experiment [4], over 10; in [9], 3; in experiment [14], over 10; in experiment [15], 8. Further, the Ratio in experiment [19] is on record as 4; in experiment [20], 10; in [22] it was under 1; in [23], 2; in experiment [25], over 10; in [28] it was over 10. In addition, the MIC is 30 µg/mL in experiment [3]; 3 µg/mL (≈ 16.8 µM) in experiment [5]; 8 µg/mL in [6]; 14 µg/mL in experiment [7]; 10 µg/mL (≈ 55.9 µM) in experiment [8]; 5 µg/mL (≈ 27.9 µM) in experiment [10]. Also, the MIC was 6 µg/mL (≈ 33.5 µM) in experiment [11]; 30 µg/mL in experiment [12]; 5 µg/mL in experiment [13]; 30 µg/mL (≈ 168 µM) in experiment [16]; 50 µg/mL (≈ 279 µM) in experiment [17]; 50 µg/mL (≈ 279 µM) in [18]. For the same compound, the MIC in experiment [21] was determined as 30 µg/mL (≈ 168 µM); in experiment [24], 60 µg/mL; in experiment [26], 6 µg/mL; in experiment [27] it was 50 µg/mL.

`C/C=C/C(=O)OCCCCCC`: the outcome in experiment [29], in [30], in experiment [31] and in experiment [32] was inactive.

On to `C/C=C/C(=O)OCCCC`, for which the outcome in experiment [29], in experiment [30], in experiment [31] and in [32] was inactive.

Take `COC(=O)/C=C/CSC`: the Ratio was under 1 in experiment [2]; over 10 in experiment [4]; under 1 in experiment [15]; under 1 in experiment [19]; under 1 in experiment [20]; over 10 in experiment [25]. Also, the MIC in [5] is 90 µg/mL (≈ 616 µM); in experiment [8] it was 80 µg/mL (≈ 547 µM); in [10], 70 µg/mL (≈ 479 µM); in experiment [11], 70 µg/mL (≈ 479 µM).

`C/C=C/C(=O)OC`: the result in experiment [29], in [30], in experiment [31] and in experiment [32] was inactive.

In the case of `C/C=C/C(=O)OCCC`, the result in experiment [29], in [30], in [31] and in [32] was inactive.

Turning to `CC1/C=C/C=C/C=C/C=C/C=C/C=C/C=C/C(OC2O[C@H](C)[C@@H](O)[C@H](N)[C@@H]2O)CC(O)C(C(=O)O)C(O)CC(=O)CC(O)CC(O)CC(O)CC(=O)CCCC(=O)CC(=O)OC1C(C)CC(C)C(O)CC(=O)c1ccc(N)cc1` (stereo not given in full), the MIC in experiment [3] is 2 µg/mL; in experiment [5] it was under 1 µg/mL; in [6] it was under 1 µg/mL; in [7], under 1 µg/mL; in [8], under 1 µg/mL; in experiment [10] it was 3 µg/mL (≈ 2.7 µM). The MIC in experiment [11] is under 1 µg/mL; in experiment [12], under 1 µg/mL; in experiment [13] it was under 1 µg/mL; in experiment [16] it was under 1 µg/mL; in experiment [17] it was 5 µg/mL (≈ 4.51 µM); in experiment [18], 2 µg/mL (≈ 1.8 µM). Moreover, the MIC in experiment [21] is under 1 µg/mL; in [24], 7 µg/mL; in experiment [26], 9 µg/mL; in experiment [27] it was 5 µg/mL.
